S1P1 ag pot: agonists and agonism potentiators of human S1P1 receptor. S1P1 CRE-bla cells, forskolin, beta-lactamase FRET, potentiator mode; S1P1 agonist co-added at EC20, 2 nM; 100% = saturating reference agonist, 0% = basal. AID 449. activation, % at 9.5 µM. 56,000 tested, 0.57% active;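 active means activation above a cutoff set at the mean activation of all tested compounds plus 3 SD, cut at about 54% in these data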;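 further: forskolin at 4 µM as EC80 and the EC20 agonist is SEW2871; 100% = SEW2871 at its EC100 plus forskolin at EC80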
D1 allo mod: D1 dopamine receptor (human) allosteric modulation; HEK293 D1, CRE-luciferase, dopamine EC30 potentiation; actives deviate in either direction; AID 641; 58,000 tested, 5.9% active; B-score at 10 µM;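 active means luminescence count or its row- and column-corrected plate score outside the 99.7% band of the plate's sample wells, on either side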
M1 ag: activates the M1 muscarinic receptor; AID 626; B-score at 10 µM; CHO-M1 cells, Fluo-4 calcium fluorescence, agonist mode; stronger effect = higher value; 64,000 tested, 3% active;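 active means fluorescence rise, raw or as B-score row- and column-corrected plate score, outside the 99.7% band of its plate's samples, either direction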
M1 antag: antagonists of rat M1 muscarinic receptor; 64,000 tested, 3.4% active; CHO-M1 cells, Fluo-4 calcium, ACh EC80 antagonist mode; stronger effect = lower value; B-score at 10 µM;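 active means calcium fluorescence response, raw or row-and-column corrected B-score, differing from the plate sample mean either way at a set confidence level, mostly lower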
Target sequence (P08482 whole entry, looked up): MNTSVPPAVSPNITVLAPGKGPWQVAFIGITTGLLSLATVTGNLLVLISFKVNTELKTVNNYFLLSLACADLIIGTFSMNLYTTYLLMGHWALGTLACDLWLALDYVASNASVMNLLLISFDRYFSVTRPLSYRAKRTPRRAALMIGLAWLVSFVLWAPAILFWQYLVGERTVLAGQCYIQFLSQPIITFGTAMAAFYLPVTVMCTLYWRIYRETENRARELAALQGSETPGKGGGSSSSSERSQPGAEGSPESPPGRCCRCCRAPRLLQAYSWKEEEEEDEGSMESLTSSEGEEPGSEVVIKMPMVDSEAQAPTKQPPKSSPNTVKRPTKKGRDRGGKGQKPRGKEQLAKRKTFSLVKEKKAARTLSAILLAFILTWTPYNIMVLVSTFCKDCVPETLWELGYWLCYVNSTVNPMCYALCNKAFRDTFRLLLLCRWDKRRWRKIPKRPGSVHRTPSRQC
S1P3 agonist: agonists of human S1P3 receptor. 60,000 tested, 0.1% active. Q99500. activation, % at 4.5 µM. AID 373. S1P3 NFAT-BLA reporter cells, agonism, FRET ratio; relative to 1 µM S1P, basal subtracted;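 active means activation above the screen-wide mean plus 3 SD, cut at about 4.5% in these data, passing the limit was not always enough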
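Material: Human S1P3 NFAT-BLA reporter CHO cells | Incubation: Overnight plating, 4 h compound 37 °C, 2 h substrate RT | Signal: FRET β-lactamase substrate fluorescence, excitation 405 nm, 460/535 nm emission ratio, background-subtracted | Compound: 4.5 µM final, single dose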
M1 antag conf: confirmation of rat M1 muscarinic receptor antagonists; shares compounds with M1 antag; CHO-M1 cells, Fluo-4 calcium, ACh EC80 antagonism; stronger effect = lower value; calcium response (max-min fluorescence) at 10 µM; 1,700 tested, 43% active; AID 677;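 active means calcium response below the same-plate mean of wells given acetylcholine alone at its 80%-effect dose, minus 3 SD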;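 further: raw fluorescence intensity difference in arbitrary instrument units and not normalized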
mGluR4 antag: acts on human mGluR4 in M1 antagonist selectivity test | shares compounds with M1 antag | CHO-mGluR4 calcium flux, Fluo-4 fluorescence, glutamate EC80; stronger effect = lower value | fluorescence response (max-min) at 10 µM | 1,700 tested, 0.9% active | AID 678;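 active means fluorescence response below the plate's average for near-maximal glutamate wells, less 3 SD of those wells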;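 further: raw unnormalized fluorescence span taken in the window right after glutamate addition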
Active calls of the source: *; nt = no result given. Rows were chosen to be rich in hits. Some 11% of all compounds tested hit in one or more screens of this group.

SMILES	S1P1 ag pot	D1 allo mod	M1 ag	M1 antag	S1P3 agonist	M1 antag conf	mGluR4 antag
Cc1c(C(=O)NC(C)C)oc2c1-c1[nH]ncc1CC2	-21	-0.33	0.47	-0.76	0	nt	nt
Cn1c(C(=O)N2CCCC(C(=O)NCCc3ccccc3)C2)cc2sccc21 (stereo not given)	-9	-0.48	-1.1	-6.1*	-1	328*	248
O=C(CN1CCC(NC(=O)Nc2ccccc2-c2ccccc2)CC1)NCc1ccco1	-6	0.12	-1.4	-4*	-1	215*	197
NS(=O)(=O)c1cc2c(cc1C(F)(F)F)NC(Cc1ccccc1)NS2(=O)=O (stereo not given)	13	0.73	-0.7	-0.16	-3	nt	nt
Cc1cc(C(=O)OCC(=O)Nc2cc(C)on2)c2ccccc2n1	-15	0.75	-0.61	-6.1*	-1	656	228
CN1CCN(CC(=O)Nc2nc(-c3ccccc3)cs2)CC1	-8	nt	-0.3	-2.4	-1	nt	nt
Cn1c(CN2CCCCC2)nc2cc(NC(=O)c3ccccc3)ccc21	-1	nt	0.034	-2.8*	0	472	208
CC1(C)CC(=O)C=C(Nc2cc(-c3ccccc3)[nH]n2)C1	nt	-0.66	0.58	0.027	nt	nt	nt
CCN(CCCNC(=O)C1CCN(S(=O)(=O)c2cnc[nH]2)CC1)c1cccc(C)c1	-3	1.8	0.65	-0.13	0	nt	nt
CCOC(=O)c1c(NC(C)=O)no[n+]1[O-]	nt	-0.074	0.11	0.1	nt	nt	nt
Cc1ccnc(SCCn2c(N3CCN(C)CC3)nc3c2c(=O)[nH]c(=O)n3C)n1	-7	0.89	0.69	1.3	-2	nt	nt
CCn1cc(C(=O)NCC2CCCO2)c(=O)c2cc(S(=O)(=O)N3CCCCCC3)ccc21 (stereo not given)	-1	-0.15	0.03	0.26	0	nt	nt
O=S(=O)(c1ccccc1)N1CCN(C2CCN(Cc3ccccc3)CC2)CC1	nt	-2.4	0.45	-7.5*	-1	244*	172
CCN(CC)C(=O)COc1ccc(CC(=O)O)cc1OC	-6	0.61	-0.021	0.72	-1	nt	nt
CN1C(=O)C(O)(C2COC(C)(C)CC2=O)c2ccccc21 (stereo not given)	6	-1.6	1	-3.8*	-2	472*	237
CC(C)C(NC(=O)C1CCCCC1)C(=O)Nc1ccccn1 (stereo not given)	-1	0.56	-0.76	0.099	0	nt	nt
COc1ccc(C2NC(=O)NC(O)(C(F)(F)F)C2C(=O)c2ccc(C)cc2)cc1 (stereo not given)	nt	-0.14	-0.11	-6.3*	-1	93*	241
COCC(C)NS(=O)(=O)c1ccc(NC(=O)C(Cc2ccccc2)NC(N)=O)cc1 (stereo not given)	-4	0.49	0.2	-0.076	0	nt	nt
CCOC(=O)c1sc(NC(=O)c2c(C)noc2C)c(C(=O)OCC)c1C	12	0.12	0.42	0.53	-1	nt	nt
CCN(Cc1ccccc1)C(=O)CSc1nc(C)cc(C)c1C#N	-15	-0.75	-0.21	-2.4*	0	551	238
CCNC(=O)c1cc2c(=O)n3cccc(C)c3nc2n(Cc2ccc(C)cc2)c1=N	-41	0.36	0.79	-2.9*	0	609	198
CCCCn1c(C(C)NC(=O)c2cccs2)nc2ccccc21 (stereo not given)	nt	-0.19	0.29	-2.6*	nt	610	161
CCN1CCCC1CNC(=O)c1cc2c(-c3cccc(OC)c3)nn(C)c2s1 (stereo not given)	-3	-2.3	0.3	-2.8*	-1	570	257
Cn1c(-c2ccc(F)cc2)cnc1SCC(=O)N1CCCCC1	8	-4.3*	0.0046	-2.2*	0	430	222
COc1cccc(-c2nc(CS(=O)(=O)CC(=O)NCCCN3CCc4ccccc4C3)c(C)o2)c1	17	-0.12	-2	-1.8*	-1	419	202
SMILES	S1P1 ag pot	D1 allo mod	M1 ag	M1 antag	S1P3 agonist	M1 antag conf	mGluR4 antag
Cc1cc(CN2C(=O)c3ccccc3C2=O)no1	-2	-0.28	0.47	0.65	-2	nt	nt
Cc1ccc(NC(=O)COC(=O)C2CC2C)c(S(=O)(=O)N2CCCCC2)c1 (stereo not given)	-39	-0.66	-0.44	-2.8*	0	645	233
CCOC(=O)C1CCN(CC(O)COc2ccc(C(C)(C)CC)cc2)CC1 (stereo not given)	nt	nt	-0.42	-4.7*	nt	399	205
CC1CCN(CCc2nc3cc(NS(=O)(=O)c4ccccc4)ccc3n2C)CC1	-1	-0.33	1.1	-6*	0	415*	262
O=C(c1ccc(Br)o1)N1CCN=C1SCc1cccnc1	-10	1	-0.15	0.0055	0	nt	nt
Clc1c(CSc2nc3ccccc3o2)nc2sccn12	nt	-1	-0.47	0.47	nt	nt	nt
Cc1cc(C)n(C(=O)C(C)N2C(=O)c3ccccc3C2=O)n1 (stereo not given)	nt	-0.75	2	-1.1	-1	nt	nt
COc1cc(/C=N/n2cnnc2)ccc1OC(=O)c1ccncc1	21	-0.68	-0.51	0.27	-1	nt	nt
Cc1cccc(-c2c3c(=O)n(C)c(=O)n(C)c3cn2C(C)(C)C)c1	-5	1.6	-0.07	-2.3	1	nt	nt
O=C(O)C1C2C=CC3(CN(Cc4ccncc4)C(=O)C13)O2 (stereo not given)	-9	nt	nt	nt	-1	nt	nt
CS(=O)(=O)N(CC(=O)N1CCC(C(N)=O)CC1)c1ccc(Oc2ccccc2)cc1	-24	-0.52	0.18	-1.6*	-2	550	195
COc1ccc(C(c2nnnn2Cc2ccc(F)cc2)N2CCN(c3ccc(OC)cc3)CC2)cc1 (stereo not given)	-26	-0.9	0.8	-3.8*	-1	661	168
CCOCCn1c(SCc2ccc(F)cc2)nc2c1c(=O)[nH]c(=O)n2C	-2	-0.047	0.6	-0.29	-1	nt	nt
O=C(CC1Oc2ccccc2NC1=O)NC1CCCC1 (stereo not given)	-7	0.54	-0.9	0.016	-2	nt	nt
CCOC(=O)CSc1nnc(Cn2nnc(-c3ccccc3)n2)n1C	-10	0.25	0.78	0.35	0	nt	nt
CCOc1ccc2nc(SCC#N)c(C#N)cc2c1	-47	-0.0021	0.61	-0.23	1	nt	nt
CC(=O)Nc1cccc(NC(=O)CSc2nnnn2Cc2ccccc2)c1	-6	-1	0.53	0.91	-1	nt	nt
O=C(NC12CC3CC(CC(C3)C1)C2)N1CCN(C(=O)C2CCCO2)CC1 (stereo not given)	nt	-0.39	-0.68	-1.8*	-1	542	209
CCCCn1c(=O)n(CC(O)c2ccccc2)c(=O)c2c1ncn2C1CCCC1 (stereo not given)	11	0.22	-0.17	-3.8*	0	450	199
Oc1ccccc1Oc1ncc(Br)c(N2CCOCC2)n1	-3	3	-0.35	-17*	0	16*	258
CCC(C)N(C(=O)COC(=O)Cc1n[nH]c(=O)c2ccccc12)C1CCS(=O)(=O)C1 (stereo not given)	-17	0.17	0.99	-3.6*	0	641	242

High-throughput results deposited in PubChem BioAssay by several laboratories.
